Experimental data reported in ChEMBL document CHEMBL3352472, “Discovery of 4-aryl-7-hydroxyindoline-based P2Y1 antagonists as novel antiplatelet agents” (J Med Chem, 2014).
≈ marks a conversion by molar mass, not a printed value. Calls of active or inactive are those of the source. No cut-off for these calls is given here.

Experiments:
[1] = test system: Oryctolagus cuniculus; test: Induction of bleeding time in rabbit model of electrically-induced carotid artery thrombosis at 0.03 mg/kg, iv + 0.1 mg/kg/hr, iv dosed 30 mins before electrical stimulation (reference value: 1 +/- 0.05); type: organism-based; conditions: in vivo, 0.5 h
[2] = test system: Oryctolagus cuniculus; test: Induction of bleeding time in rabbit model of electrically-induced carotid artery thrombosis at 0.01 mg/kg, iv + 0.033 mg/kg/hr, iv dosed 30 mins before electrical stimulation (reference value: 1 +/- 0.05); type: organism-based; conditions: in vivo, 0.5 h
[3] = test system: Oryctolagus cuniculus; test: Induction of bleeding time in rabbit model of electrically-induced carotid artery thrombosis at 90% antithrombotic dose administered 30 mins before electrical stimulation (reference value: 1 +/- 0.05); type: organism-based; conditions: in vivo, 0.5 h
[4] = Oral bioavailability in rat at 15 mg/kg by discrete dosing method; type: ADME, organism-based; conditions: in vivo
Method in brief: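 Discrete rat PK; 15 mg/kg oral and 0.5 mg/kg iv, both in solution in DMAc/cremophor/EtOH/water (10/10/10/70).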

[5] = test system: Oryctolagus cuniculus; test: Induction of bleeding time in rabbit model of electrically-induced carotid artery thrombosis at 0.3 mg/kg, iv + 1 mg/kg/hr, iv dosed 30 mins before electrical stimulation (reference value: 1 +/- 0.05); type: organism-based; conditions: in vivo, 0.5 h
[6] = Clearance in rat at 0.5 mg/kg, iv by discrete dosing method; type: ADME, organism-based; design: dose 0.5 mg/kg, route intravenous; conditions: in vivo
Method in brief: (§1)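 Discrete rat PK; 0.5 mg/kg iv given in solution in DMAc/cremophor/EtOH/water (10/10/10/70).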

[7] = test system: Oryctolagus cuniculus; test: Antithrombotic activity in rabbit model of electrically-induced carotid artery thrombosis assessed as reduction in thrombus formation at 0.003 mg/kg, iv + 0.01 mg/kg/hr, iv dosed 30 mins before electrical stimulation (reference value: 3 +/- 2%); type: functional
[8] = Metabolic stability in mouse liver microsomes assessed as compound remaining at 0.5 uM after 10 mins; type: ADME; conditions: read-out: Stability
Method in brief: (§2)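 Compound at 0.5 μM incubated 10 min with 1 mg/mL human, rat or mouse liver microsomes; percentage of parent remaining reported.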

[9] = Aqueous solubility of the compound; type: physicochemical; conditions: buffer
Method in brief: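 Amorphous solid; solubility measured at pH 3.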

[10] = test system: Oryctolagus cuniculus; test: Induction of bleeding time in rabbit model of electrically-induced carotid artery thrombosis at 0.1 mg/kg, iv + 0.033 mg/kg/hr, iv dosed 30 mins before electrical stimulation (reference value: 1 +/- 0.05); type: organism-based; conditions: in vivo, 0.5 h
[11] = test system: Oryctolagus cuniculus; test: Antithrombotic activity in rabbit model of electrically-induced carotid artery thrombosis assessed as reduction in thrombus formation at 0.03 mg/kg, iv + 0.1 mg/kg/hr, iv dosed 30 mins before electrical stimulation (reference value: 3 +/- 2%); type: functional
[12] = Metabolic stability in rat liver microsomes assessed as compound remaining at 0.5 uM after 10 mins; type: ADME; conditions: read-out: Stability; method in brief: as §2
[13] = test system: Oryctolagus cuniculus; test: Induction of bleeding time in rabbit model of electrically-induced carotid artery thrombosis at 0.003 mg/kg, iv + 0.01 mg/kg/hr, iv dosed 30 mins before electrical stimulation (reference value: 1 +/- 0.05); type: organism-based; conditions: in vivo, 0.5 h
[14] = Metabolic stability in human liver microsomes assessed as compound remaining at 0.5 uM after 10 mins; type: ADME; conditions: read-out: Stability; method in brief: as §2
[15] = test system: Oryctolagus cuniculus; test: Antithrombotic activity in rabbit model of electrically-induced carotid artery thrombosis assessed as reduction in thrombus formation at 0.3 mg/kg, iv + 1 mg/kg/hr, iv dosed 30 mins before electrical stimulation (reference value: 3 +/- 2%); type: functional
[16] = Volume of distribution in rat at 0.5 mg/kg, iv by discrete dosing method; type: ADME, organism-based; design: dose 0.5 mg/kg, route intravenous; conditions: in vivo; method in brief: as §1
[17] = test system: Oryctolagus cuniculus; test: Antithrombotic activity in rabbit model of electrically-induced carotid artery thrombosis assessed as reduction in thrombus formation at 0.1 mg/kg, iv + 0.033 mg/kg/hr, iv dosed 30 mins before electrical stimulation (reference value: 3 +/- 2%); type: functional
[18] = test system: Oryctolagus cuniculus; test: Antithrombotic activity in rabbit model of electrically-induced carotid artery thrombosis assessed as reduction in thrombus formation at 0.01 mg/kg, iv + 0.033 mg/kg/hr, iv dosed 30 mins before electrical stimulation (reference value: 3 +/- 2%); type: functional
[19] = Half life in rat at 0.5 mg/kg, iv by discrete dosing method; type: ADME, organism-based; design: dose 0.5 mg/kg, route intravenous; conditions: in vivo; method in brief: as §1
[20] = target: P2Y purinoceptor 1 (Homo sapiens, UniProt P47900); test: Antagonist activity at P2Y1 receptor in washed human platelets assessed as 1 uM 2-methylthio-ADP-induced calcium flux by FLIPR assay; type: functional
Chain of P2Y purinoceptor 1 (P47900 whole entry): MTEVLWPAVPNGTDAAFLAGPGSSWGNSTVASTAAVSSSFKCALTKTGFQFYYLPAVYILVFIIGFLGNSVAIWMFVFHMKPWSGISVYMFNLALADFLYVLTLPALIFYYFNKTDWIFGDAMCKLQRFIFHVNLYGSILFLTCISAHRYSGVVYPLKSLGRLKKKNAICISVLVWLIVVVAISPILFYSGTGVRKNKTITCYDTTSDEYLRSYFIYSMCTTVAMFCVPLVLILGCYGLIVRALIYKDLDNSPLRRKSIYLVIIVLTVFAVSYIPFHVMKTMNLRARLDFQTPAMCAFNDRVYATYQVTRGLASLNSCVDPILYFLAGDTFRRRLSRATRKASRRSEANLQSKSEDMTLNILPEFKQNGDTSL

[21] = Antagonist activity at P2Y1 receptor in platelet-enriched rabbit plasma assessed as 10 uM ADP-induced platelet aggregation preincubated for 1 min followed by ADP induction measured at 5 mins by aggregometric analysis; type: cell-free; conditions: Oryctolagus cuniculus
[22] = Aqueous solubility of the compound at pH 3 using compound in amorphous solid form; type: physicochemical; conditions: buffer
[23] = test system: Oryctolagus cuniculus; test: Induction of bleeding time in rabbit model of electrically-induced carotid artery thrombosis administered 30 mins before electrical stimulation; type: organism-based; conditions: in vivo, 0.5 h
Method in brief: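 Rabbits received an iv bolus plus continuous infusion (0.003 + 0.01 up to 0.3 + 1 mg/kg + mg·kg−1·h−1), started 30 min before carotid electrical stimulation and maintained throughout. Vehicle was 10% DMAc/2.5% PVP-K12/1% Pluronic F-108/D5W. Bleeding time was recorded up to 20 min after cuticle incision and expressed as fold of vehicle; mean ± SEM, n = 5–8 per group.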

[24] = Volume of distribution at steady state in rat at 0.5 mg/kg by cassette dosing method; type: ADME, organism-based; design: dose 0.5 mg/kg; conditions: in vivo, read-out: Vdss
[25] = target: P2Y purinoceptor 2 (Homo sapiens, UniProt P41231); test: Antagonist activity at P2Y2 receptor (unknown origin)
Chain of P2Y purinoceptor 2 (P41231 whole entry): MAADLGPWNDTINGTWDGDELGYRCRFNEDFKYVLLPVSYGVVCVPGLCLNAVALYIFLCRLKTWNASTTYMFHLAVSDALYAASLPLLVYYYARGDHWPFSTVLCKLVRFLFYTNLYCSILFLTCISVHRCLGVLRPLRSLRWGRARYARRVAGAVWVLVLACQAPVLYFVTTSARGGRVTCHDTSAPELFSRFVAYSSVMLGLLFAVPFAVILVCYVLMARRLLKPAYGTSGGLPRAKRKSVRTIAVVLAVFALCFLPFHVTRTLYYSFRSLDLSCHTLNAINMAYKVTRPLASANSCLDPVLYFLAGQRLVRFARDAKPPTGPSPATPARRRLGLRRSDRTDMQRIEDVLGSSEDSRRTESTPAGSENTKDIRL

[26] = target: hERG (KCNH2) (Homo sapiens, UniProt Q12809); test: Inhibition of human ERG at 1 uM by patch clamp assay
Chain of hERG (KCNH2) (Q12809 whole entry): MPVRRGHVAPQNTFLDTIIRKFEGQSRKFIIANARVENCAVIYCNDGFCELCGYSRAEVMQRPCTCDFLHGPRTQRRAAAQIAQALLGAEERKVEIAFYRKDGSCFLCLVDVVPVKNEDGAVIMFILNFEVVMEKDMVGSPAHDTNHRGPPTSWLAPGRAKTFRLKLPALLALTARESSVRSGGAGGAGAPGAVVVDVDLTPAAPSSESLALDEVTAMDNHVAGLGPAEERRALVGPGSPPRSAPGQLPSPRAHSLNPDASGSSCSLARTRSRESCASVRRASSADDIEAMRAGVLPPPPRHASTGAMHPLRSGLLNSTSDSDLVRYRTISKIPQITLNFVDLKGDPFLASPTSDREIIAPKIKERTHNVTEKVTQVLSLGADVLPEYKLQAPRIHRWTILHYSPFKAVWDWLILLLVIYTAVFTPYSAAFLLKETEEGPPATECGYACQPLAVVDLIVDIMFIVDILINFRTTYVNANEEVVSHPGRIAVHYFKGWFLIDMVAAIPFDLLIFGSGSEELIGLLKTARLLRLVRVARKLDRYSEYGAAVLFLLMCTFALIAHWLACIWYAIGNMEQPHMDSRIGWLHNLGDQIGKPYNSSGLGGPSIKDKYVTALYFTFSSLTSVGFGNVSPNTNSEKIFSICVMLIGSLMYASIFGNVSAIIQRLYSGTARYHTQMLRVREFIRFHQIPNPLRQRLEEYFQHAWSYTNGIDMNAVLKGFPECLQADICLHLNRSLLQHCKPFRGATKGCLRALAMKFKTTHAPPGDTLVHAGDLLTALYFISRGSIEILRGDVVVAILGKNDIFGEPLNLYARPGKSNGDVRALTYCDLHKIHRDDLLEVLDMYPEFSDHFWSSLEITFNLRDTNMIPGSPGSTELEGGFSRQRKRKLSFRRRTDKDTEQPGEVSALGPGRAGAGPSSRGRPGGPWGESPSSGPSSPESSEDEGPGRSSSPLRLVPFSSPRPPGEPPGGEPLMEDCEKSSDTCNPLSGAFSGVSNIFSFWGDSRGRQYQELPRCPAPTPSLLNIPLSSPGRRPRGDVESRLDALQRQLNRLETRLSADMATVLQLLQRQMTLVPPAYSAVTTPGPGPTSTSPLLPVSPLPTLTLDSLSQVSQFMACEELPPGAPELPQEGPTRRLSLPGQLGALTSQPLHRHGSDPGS

[27] = Oral bioavailability in rat at 0.5 mg/kg by cassette dosing method; type: ADME, organism-based; conditions: in vivo
[28] = Clearance in rat at 0.5 mg/kg by cassette dosing method; type: ADME, organism-based; design: dose 0.5 mg/kg; conditions: in vivo
[29] = test system: Oryctolagus cuniculus; test: Antithrombotic activity in rabbit model of electrically-induced carotid artery thrombosis assessed as reduction in thrombus formation dosed 30 mins before electrical stimulation; type: functional, organism-based
[30] = target: P2Y purinoceptor 12 (Homo sapiens, UniProt Q9H244); test: Antagonist activity at P2Y12 receptor (unknown origin)
Chain of P2Y purinoceptor 12 (Q9H244 whole entry): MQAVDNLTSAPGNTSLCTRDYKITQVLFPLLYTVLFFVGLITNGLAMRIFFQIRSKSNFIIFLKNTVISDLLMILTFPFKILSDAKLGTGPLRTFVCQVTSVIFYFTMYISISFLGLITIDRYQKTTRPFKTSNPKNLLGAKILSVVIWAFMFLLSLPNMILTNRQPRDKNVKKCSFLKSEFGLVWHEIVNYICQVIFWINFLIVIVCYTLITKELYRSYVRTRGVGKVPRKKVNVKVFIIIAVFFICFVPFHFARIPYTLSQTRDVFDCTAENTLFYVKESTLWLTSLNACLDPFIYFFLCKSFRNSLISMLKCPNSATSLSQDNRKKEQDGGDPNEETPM

CC1(C)CN(c2ccccc2NC(=O)Nc2ccc(OC(F)(F)F)cc2)c2c(O)cc(F)c(-c3ccc(Cl)cc3)c21
fold change (FC) [1]: 2.7 | fold change (FC) [2]: 1.4 | fold change (FC) [3]: 4.7 | bioavailability [4]: 10% | fold change (FC) [5]: 4.7 | clearance [6]: 1.3 mL/min/kg | inhibition (INH) [7]: 22% | remaining at 10 min, 0.5 µM [8]: 79% | solubility [9]: < 1 µg/mL | fold change (FC) [10]: 3.7 | inhibition (INH) [11]: 50% | remaining at 10 min, 0.5 µM [12]: 90% | fold change (FC) [13]: 1.1 | remaining at 10 min, 0.5 µM [14]: 83% | inhibition (INH) [15]: 95% | Vd [16]: 0.4 L/kg | inhibition (INH) [17]: 72% | inhibition (INH) [18]: 46% | half-life [19]: 12 h | IC50 [20]: 1.06 nM | IC50 [21]: 87 nM

CC(C)(C)CN1CCC2(CC1)CN(c1ccccc1NC(=O)Nc1nc3ccc(Cl)nc3s1)c1c(O)cc(F)c(-c3ccc(F)cc3)c12
solubility [22]: 3 µg/mL (≈ 4.35 µM) | remaining at 10 min, 0.5 µM [8]: 100% | Activity [23]: Non-toxic | Vd [24]: 2.1 L/kg | remaining at 10 min, 0.5 µM [12]: 93% | IC50 [25]: > 10000 nM | inhibition at 1 µM [26]: 96% | bioavailability [27]: 30% | clearance [28]: 4 mL/min/kg | remaining at 10 min, 0.5 µM [14]: 100% | inhibition [29]: Active | IC50 [30]: > 10000 nM | IC50 [20]: 0.12 nM | IC50 [21]: 590 nM
